Consider 34 compounds from ChEMBL document CHEMBL1275280, “Synthesis, structural elucidation and DNA-dependant protein kinase and antiplatelet studies of 2-amino-[5, 6, 7, 8-mono and 7, 8-di-substituted]-1,3-benzoxazines” (Eur J Med Chem, 2010).

Molecules are shown by their SMILES. The source made the active and inactive calls. The calls are words filed in the database; no cut-off is given here.

Test system in the first assay: not listed separately
As to the kind of experiment: Inhibition of DNA-dependent protein kinase at 1.6 uM. The gist of the method: (§1)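 Compound in DMSO was added in place of water, at final concentrations of 1.6–4.0. The reaction was stopped with termination buffer and captured on a biotin membrane. After washing, scintillation counts gave percent inhibition relative to the full-reaction positive control (n = 3).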
On to `Cc1c(OCc2ccccn2)ccc2c(=O)nc(N3CCOCC3)oc12`, for which the inhibition entry was “Active”.

Test system in a further assay: not listed separately
As to the kind of experiment: Inhibition of DNA-dependent protein kinase at 2 uM. The gist of the method: as §1
As for `Cc1c(OCc2ccncc2)ccc2c(=O)nc(N3CCOCC3)oc12`, the inhibition entry is “Active”.
Still for that read-out and setting: to `O=c1nc(N2CCOCC2)oc2c(-c3ccccc3)cccc12` belongs “Active”.

Test system in another assay: not listed separately
As to the kind of experiment: Inhibition of DNA-dependent protein kinase at 4 uM. The gist of the method: as §1
For the compound `CN1CCN(CCOc2ccc3oc(N4CCOCC4)nc(=O)c3c2)CC1`, the inhibition entry is “inactive”.
On to `CN1CCN(CCOc2cccc3oc(N4CCOCC4)nc(=O)c23)CC1`, for which the inhibition entry was “inactive”.
On to `Cc1c(OCCN2CCN(C)CC2)ccc2c(=O)nc(N3CCOCC3)oc12`, for which the inhibition entry was “Active”.
The same measure, in the same setting: to `CN1CCN(CCOc2cccc3c(=O)nc(N4CCOCC4)oc23)CC1` belongs “Active”.
The same measure, in the same setting: as for `Cc1c(OCc2cccnc2)ccc2c(=O)nc(N3CCOCC3)oc12`, the entry is “Active”; as for `CN1CCN(CCOc2ccc3c(=O)nc(N4CCOCC4)oc3c2)CC1`, “Active”.

The next assay deals with Platelet. As to the kind of experiment: Inhibition of collagen-induced platelet aggregation in human venous blood by optical method based aggregometry. The class given is functional, tissue-based.
The term IC50 denotes the concentration that inhibits the measured activity by half. In turn, `Cc1c(O)ccc2c(=O)nc(N3CCSCC3)oc12` displayed a half-maximal inhibitory concentration (IC50) not below 100 µM.
Still for that read-out and setting: as for `O=c1nc(N2CCOCC2)oc2cccc(OCCCl)c12`, the figure is not below 100 µM; as for `O=c1nc(N2CCOCC2)oc2c(OCc3ccncc3)cccc12`, 70 µM.
The compound `Cc1c(O)ccc2c(=O)nc(C3CCNCC3)oc12` gave an IC50 not below 90 µM.
On to `Cc1c(OCCCl)ccc2c(=O)nc(N3CCOCC3)oc12`, for which the IC50 amounted to 36 µM.
On the same count and under the same terms, as for `O=c1nc(N2CCOCC2)oc2cc(OCc3ccncc3)ccc12`, the figure is 45 µM; as for `CCOc1ccc2c(=O)nc(N3CCOCC3)oc2c1`, 85 µM.
Compound `O=c1nc(N2CCOCC2)oc2ccc(OCCBr)cc12` came in with a concentration for half-maximal inhibition (IC50) of 83 µM.
As to `O=c1nc(N2CCOCC2)oc2cc(OCc3cccnc3)ccc12`, half-maximal inhibition (IC50) was put at 70 µM.
Turning to `Cc1c(OCc2ccncc2)ccc2c(=O)nc(N3CCOCC3)oc12`, inhibition was half-maximal at 4 µM (IC50). This IC50 lies about 18-fold lower than the previous one.
The compound `Cc1c(OCCN2CCN(C)CC2)ccc2c(=O)nc(N3CCSCC3)oc12` showed an IC50 of 47 µM.
Same read-out and setting: as for `O=c1nc(N2CCOCC2)oc2cc(F)ccc12`, the figure is 80 µM; as for `O=c1nc(N2CCOCC2)oc2c(OCCCl)cccc12`, 60 µM.
`CN1CCN(CCOc2ccc3oc(N4CCOCC4)nc(=O)c3c2)CC1` yielded a half-maximal inhibitory concentration (IC50) not below 86 µM.
Still for that read-out and setting: as for `Cc1c(OCCN2CCN(C)CC2)ccc2c(=O)nc(N3CCCCC3)oc12`, the figure is 36 µM.
Take `O=c1nc(N2CCOCC2)oc2c(OCCBr)cccc12`: half-maximal inhibition (IC50) was put at 70 µM.
On the same count and under the same terms, to `CC(C)c1cccc2c(=O)nc(N3CCOCC3)oc12` belongs 70 µM; to `Cc1c(OCCBr)ccc2c(=O)nc(N3CCCCC3)oc12`, 61 µM.
On the same count and under the same terms, to `O=c1nc(N2CCOCC2)oc2ccc(OCc3cccnc3)cc12` belongs not below 90 µM.
`CN1CCN(CCOc2cccc3oc(N4CCOCC4)nc(=O)c23)CC1` returned a concentration for half-maximal inhibition (IC50) not below 100 µM.
As to `O=c1nc(N2CCOCC2)oc2ccc(OCCCl)cc12`, the half-inhibitory concentration (IC50) is 87 µM.
Still for that read-out and setting: to `Cc1c(OCCBr)ccc2c(=O)nc(N3CCSCC3)oc12` belongs 75 µM; to `O=c1nc(N2CCOCC2)oc2cccc(OCc3cccnc3)c12`, not below 100 µM; to `CN1CCN(CCOc2cccc3c(=O)nc(N4CCOCC4)oc23)CC1`, 80 µM.
Turning to `O=c1nc(N2CCOCC2)oc2c(OCc3cccnc3)cccc12`, 22 µM corresponded to half-maximal inhibition (IC50). Against the preceding compound, the IC50 is about 3.6-fold lower.
Same read-out and setting: as for `O=c1nc(N2CCOCC2)oc2cc(OCc3ccccn3)ccc12`, the figure is 75 µM; as for `O=c1nc(N2CCOCC2)oc2cccc(OCc3ccccc3)c12`, not below 100 µM; as for `Cc1c(OCc2cccnc2)ccc2c(=O)nc(N3CCOCC3)oc12`, 2 µM.
For the compound `Cc1c(OCc2ccccn2)ccc2c(=O)nc(N3CCOCC3)oc12`, the IC50 was 34 µM.
Still for that read-out and setting: as for `O=c1nc(N2CCOCC2)oc2ccc(OCc3ccccc3)cc12`, the figure is not below 100 µM; as for `O=c1nc(N2CCOCC2)oc2c(OCc3ccccc3)cccc12`, 53 µM.
